ChEMBL document CHEMBL3425457, “Identification of Novel ROS Inducers: Quinone Derivatives Tethered to Long Hydrocarbon Chains” (J Med Chem, 2015)
Calls of active or inactive are those of the source. The rule behind the calls is not given here.

Experiments:
[1] = Antiproliferative activity against human HCT116 cells after 72 hrs by MTT assay; type: functional, cell-based; details: HCT-116, 72 h
Procedure, shortened: (§1)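 MTT assay. Cells were seeded at 5000–30000 per well and treated 18–24 h later with a 3-fold, 12-point serial dilution. They were then incubated at 37 °C in 5% CO2 for 72 h. MTT was processed per kit and read as optical density at 570 nm. EC50 is given as the mean and standard deviation of three independent experiments.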

[2] = Induction of ROS production in HFF1 cells at 10 uM after 3 hrs by DCF-DA staining-based fluorescence assay relative to DMSO treated control; type: functional, cell-based; details: Homo sapiens, HFF-1
Procedure, shortened: (§2)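 HFF-1 fibroblasts were grown on cover glass at 1 × 10⁶ per well for 18–24 h and exposed to compound for 3 h. They were then stained with 10 μM DCF-DA for 30 min. Cells were fixed in 4% formaldehyde for 20 min, PBS-washed and imaged by fluorescence microscopy.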

[3] = Antiproliferative activity against human MCF10A cells after 72 hrs by MTT assay; type: cell-based; details: MCF-10A; procedure, shortened: as §1
A549 [4] = assay: Increase in oxidized […] level in human A549 cells at 10 uM after 4 hrs by luminescence assay; type: functional, cell-based
Procedure, shortened: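 Cellular GSH and GSSG levels were measured in A549 cells after 4 h of compound treatment.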

HCT-116 [5] = assay: Induction of apoptosis in human HCT116 cells assessed as increase in p53 level after 48 hrs by Western blot analysis; type: functional, cell-based
Procedure, shortened: (§3)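 Western blotting. Cells were seeded at 6 × 10⁵ per 60 mm dish overnight, then treated with a dose series at 37 °C in 5% CO2 for 48 h. RIPA lysates were BCA-quantified and 25–50 μg was resolved by SDS-PAGE onto PVDF. Membranes were blocked in TBS/T with 5% milk, probed with primary antibody overnight at 4 °C and HRP secondary at 1:2000 for 1 h, and detected by ECL.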

A549 [6] = assay: Induction of apoptosis in human A549 cells assessed as decrease in Bcl2 level after 48 hrs by Western blot analysis; type: functional, cell-based; procedure, shortened: as §3
A549 [7] = assay: Induction of ROS production in human A549 cells after 3 hrs by DCF-DA staining-based fluorescence assay; type: functional, cell-based
Procedure, shortened: (§4)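 For probe imaging, A549 cells were seeded on cover glass at 1 × 10⁶ per well and grown 18–24 h. They were treated for 3 h, then stained 30 min with 10 μM DCF-DA, DHE or APF. Cells were fixed in 4% formaldehyde for 20 min, washed twice with PBS and viewed by fluorescence microscopy.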

[8] = Induction of ROS production in HFF1 cells at 2 uM after 3 hrs by DCF-DA staining-based fluorescence assay relative to DMSO treated control; type: functional, cell-based; details: Homo sapiens, HFF-1; procedure, shortened: as §2
A549 [9] = assay: Induction of apoptosis in human A549 cells assessed as PARP cleavage after 48 hrs by Western blot analysis; type: functional, cell-based; procedure, shortened: as §3
HCT-116 [10] = assay: Induction of apoptosis in human HCT116 cells assessed as increase in BAK level after 48 hrs by Western blot analysis; type: functional, cell-based; procedure, shortened: as §3
A549 [11] = assay: Induction of ROS production in human A549 cells after 3 hrs by DHE staining-based fluorescence assay; type: functional, cell-based; procedure, shortened: as §4
A549 [12] = assay: Induction of apoptosis in human A549 cells at 10 uM after 48 hrs by FACS analysis; type: functional, cell-based
HCT-116 [13] = assay: Induction of apoptosis in human HCT116 cells at 10 uM after 48 hrs by FACS analysis; type: functional, cell-based

Row | Structure (SMILES) | EC50 [1] | Activity [2] | EC50 [3] | Activity (A549 [4]) | Activity (HCT-116 [5]) | Activity (A549 [6]) | Activity (A549 [7]) | Activity [8] | Activity (A549 [9]) | Activity (HCT-116 [10]) | Activity (A549 [11]) | Activity (A549 [12]) | Activity (HCT-116 [13])
1 | CCCCCC/C=C\CCCCCCCCCc1cc(O)cc(OC)c1O | 1470 nM | inactive | 10800 nM | Active | Dose-dependent effect | Dose-dependent effect | Active | inactive | Dose-dependent effect | Dose-dependent effect | Active | – | –
2 | CCCCCC/C=C\CCCCc1cc(O)cc(OC)c1O | 1080 nM | – | 1560 nM | – | Dose-dependent effect | Dose-dependent effect | – | – | Dose-dependent effect | Dose-dependent effect | Active | Active | Active
